Measurements published in ChEMBL document CHEMBL4390700, “Design, synthesis and antitumour and anti-angiogenesis evaluation of 22 moscatilin derivatives” (Bioorg Med Chem, 2019).
The source made the active and inactive calls. The rule behind the calls is not given here.

Columns and labels:
[1] = test system: MKN-45; test: Antiproliferative activity against human MKN45 cells incubated for 72 hrs by MTT assay; format: functional, cell-based; conditions: MKN-45, 72 h
Procedure, shortened: (§1)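 5×10³ cells per well preincubated 12 h at 37 °C, 5% CO₂. Medium replaced with fresh medium containing compound at various concentrations, DMSO ≤0.1%, for 72 h at 37 °C. MTT 0.5 mg/mL final added for 2 h; formazan dissolved in DMSO, A570 read; viability expressed relative to untreated cells.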

[2] = test system: A549; test: Antiproliferative activity against human A549 cells incubated for 72 hrs by MTT assay; format: functional, cell-based; conditions: A549, 72 h; procedure, shortened: as §1
[3] = test system: HCT-116; test: Antiproliferative activity against human HCT116 cells incubated for 72 hrs by MTT assay; format: functional, cell-based; conditions: HCT-116, 72 h; procedure, shortened: as §1
[4] = species on record: Danio rerio; test: Anti-angiogenic activity in zebrafish-guided angiogenesis model assessed as reduction in inter-segmental blood vessels measured at 72 hpf by fluorescence microscopy; format: functional
Procedure, shortened: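 Tg(fli-1:EGFP) zebrafish embryos, dechorionated at 24 hpf, 20 per group, kept in embryo water containing compound at 28.5 °C for a further 48 h. All compounds screened first at 50 μM; active ones titrated for minimum effective dose. At 72 hpf embryos anesthetized in 0.016% tricaine and intersegmental vessels imaged by fluorescence microscopy. SU5416 positive control.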

[5] = test system: HepG2; test: Antiproliferative activity against human HepG2 cells incubated for 72 hrs by MTT assay; format: functional, cell-based; conditions: HepG2, 72 h; procedure, shortened: as §1
[6] = test system: MDA-MB-231; test: Antiproliferative activity against human MDA-MB-231 cells incubated for 72 hrs by MTT assay; format: functional, cell-based; conditions: MDA-MB-231, 72 h; procedure, shortened: as §1
[7] = test system: HCT-116; test: Induction of apoptosis in human HCT116 cells assessed as late apoptotic cells level at 1 uM incubated for 48 hrs by Annexin V-FITC and propidium iodide staining based flow cytometry; format: functional
Procedure, shortened: (§2)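 HCT116 seeded 2 × 10⁵ cells/well, adhered overnight, then exposed to compound for 48 h. Annexin V-FITC/PI double staining, read by flow cytometry. Early apoptotic cells counted as Annexin V+/PI− (lower right quadrant), late apoptotic as Annexin V+/PI+ (upper right). Culture at 37 °C, 5% CO₂, medium with 10% FBS and penicillin/streptomycin, DMSO ≤0.1%.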

[8] = test system: HCT-116; test: Induction of apoptosis in human HCT116 cells assessed as early apoptotic cells level at 10 uM incubated for 48 hrs by Annexin V-FITC and propidium iodide staining based flow cytometry; format: functional
Procedure, shortened: (§3)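 2×10⁵ cells per well, adhered overnight, then exposed 48 h to compound at 1, 5 or 10 μM. Annexin V-FITC/PI double staining, read by flow cytometry. Annexin V+/PI− counted as early apoptotic, Annexin V+/PI+ as late. Gambogic acid 1 μM comparator.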

[9] = test system: HCT-116; test: Induction of apoptosis in human HCT116 cells assessed as early apoptotic cells level at 5 uM incubated for 48 hrs by Annexin V-FITC and propidium iodide staining based flow cytometry; format: functional; procedure, shortened: as §3
[10] = test system: HCT-116; test: Induction of apoptosis in human HCT116 cells assessed as early apoptotic cells level at 1 uM incubated for 48 hrs by Annexin V-FITC and propidium iodide staining based flow cytometry; format: functional; procedure, shortened: as §2
[11] = test system: HCT-116; test: Induction of cell cycle arrest in human HCT116 cells assessed reduction in accumulation at G1 phase at 5 to 10 uM incubated for 48 hrs by propidium iodide staining based flow cytometry; format: functional
Procedure, shortened: (§4)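 2×10⁵ cells per well, adhered overnight, then treated 48 h at 5 or 10 μM. Cells fixed in cold 70% ethanol overnight, RNase A treated 30 min at 37 °C, PI stained 15 min at 4 °C. DNA content measured by flow cytometry; phase distribution compared with untreated control.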

[12] = test system: HCT-116; test: Induction of apoptosis in human HCT116 cells assessed as late apoptotic cells level at 5 uM incubated for 48 hrs by Annexin V-FITC and propidium iodide staining based flow cytometry; format: functional; procedure, shortened: as §3
[13] = test system: HCT-116; test: Induction of apoptosis in human HCT116 cells assessed as late apoptotic cells level at 10 uM incubated for 48 hrs by Annexin V-FITC and propidium iodide staining based flow cytometry; format: functional; procedure, shortened: as §3
[14] = test system: HCT-116; test: Induction of cell cycle arrest in human HCT116 cells assessed accumulation at G2/M phase at 5 uM incubated for 48 hrs by propidium iodide staining based flow cytometry (reference value: 11.88%); format: functional; procedure, shortened: as §4
[15] = test system: HCT-116; test: Induction of cell cycle arrest in human HCT116 cells assessed reduction in accumulation at S phase at 5 to 10 uM incubated for 48 hrs by propidium iodide staining based flow cytometry; format: functional; procedure, shortened: as §4
[16] = Cytotoxicity against human NCM460 cells assessed as cell viability at 50 uM incubated for 72 hrs by MTT assay; format: cell-based; conditions: read-out: Activity
Procedure, shortened: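 NCM460 colon cells exposed to compound at 0.1, 1, 2, 5, 10, 20, 30, 40 and 50 μM; viability expressed as percent. Media carried penicillin G, streptomycin and 10% FBS; culture at 37 °C, 5% CO₂.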

[17] = test system: HCT-116; test: Induction of cell cycle arrest in human HCT116 cells assessed accumulation at G2/M phase at 10 uM incubated for 48 hrs by propidium iodide staining based flow cytometry (reference value: 11.88%); format: functional; procedure, shortened: as §4
[18] = test system: HCT-116; test: Induction of apoptosis in human HCT116 cells assessed as induction of chromatin congregation at 1 to 10 uM incubated for 48 hrs by DAPI staining based fluorescence microscopy; format: functional, cell-based; conditions: in the assay text read “Hoechst 33342” for “DAPI”
Procedure, shortened: (§5)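 After 48 h exposure to 1, 5 or 10 μM, nuclei stained with DAPI (methods name Hoechst 33342). Chromatin condensation and nuclear pyknosis scored by fluorescence microscopy at 400× against untreated cells.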

[19] = test system: HCT-116; test: Induction of morphological changes in human HCT116 cells assessed as induction of slow growth at 1 to 10 uM incubated for 48 hrs by Hoechst 33342 staining based fluorescence microscopy; format: functional, cell-based
[20] = test system: HCT-116; test: Reduction in alpha-tubulin protein expression in human HCT116 cells at 1 to 10 uM incubated for 48 hrs by Western blot analysis; format: functional, cell-based
Procedure, shortened: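 After 48 h treatment, cells lysed in buffer of 100 mM Tris-Cl pH 6.8, 4% SDS, 20% glycerol, 200 mM β-mercaptoethanol, 1 mM PMSF, aprotinin. Lysates spun 12000g for 30 min at 4 °C and protein quantified by BCA. Proteins run on 10% SDS-PAGE, semi-dry transferred to PVDF, probed overnight at 4 °C with anti-α-tubulin 1:1000 and GAPDH 1:1000 loading control, then HRP secondary. ECL detection with densitometry.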

[21] = test system: HCT-116; test: Induction of morphological changes in human HCT116 cells assessed as induction of tensile deformation at 1 to 10 uM incubated for 48 hrs by Hoechst 33342 staining based fluorescence microscopy; format: functional, cell-based
[22] = test system: HCT-116; test: Induction of morphological changes in human HCT116 cells assessed as induction of cell distortion at 1 to 10 uM incubated for 48 hrs by Hoechst 33342 staining based fluorescence microscopy; format: functional
[23] = test system: HCT-116; test: Induction of apoptosis in human HCT116 cells assessed as induction of […] pyknosis at 1 to 10 uM incubated for 48 hrs by DAPI staining based fluorescence microscopy; format: functional, cell-based; conditions: in the assay text read “Hoechst 33342” for “DAPI”; procedure, shortened: as §5

SMILES | IC50 [1] | IC50 [2] | IC50 [3] | IC50 [5] | IC50 [6] | MED [4] | further results
COc1cc(CCc2ccccc2F)cc(OC)c1O | > 25 µM | > 25 µM | 0.88 µM | 1.03 µM | 9.22 µM | 10 to 15 µM | –
COc1ccc(CCc2ccc(OC)c(OC)c2)cc1O | > 25 µM | 4.79 µM | 5.26 µM | 4.05 µM | 0.081 µM | 40 to 50 µM | –
COc1cc(CCc2ccc([N+](=O)[O-])cc2)cc(OC)c1O | 15.4 µM | 9.13 µM | 3.16 µM | 11 µM | 8.05 µM | – | –
COc1ccc(CCc2ccc(F)cc2)cc1OC | 3.98 µM | > 25 µM | 7.89 µM | > 25 µM | 0.92 µM | >50 µM | –
COc1ccc(CCc2ccc([N+](=O)[O-])cc2)cc1OC | 13.7 µM | > 25 µM | 5.97 µM | 1.6 µM | > 25 µM | >50 µM | –
COc1cc(CCc2ccc(F)cc2)cc(OC)c1O | 10.7 µM | 4.15 µM | 1.19 µM | 5.47 µM | > 25 µM | >50 µM | –
COc1cc(CCc2ccccc2)cc(OC)c1O | 1.04 µM | 10.9 µM | 0.53 µM | 7.83 µM | > 25 µM | 20 to 25 µM | –
COc1cc(CCc2cc(OC)c(O)c(OC)c2)ccc1O [MOSCATILIN] | 3.51 µM | 2.1 µM | 2.29 µM | 3.76 µM | 0.082 µM | 2.5 to 5 µM | –
COc1cc(CCc2cccc(Cl)c2Cl)cc(OC)c1O | 0.011 µM | 3.99 µM | 8.78 µM | 4.77 µM | 6.87 µM | 5 to 10 µM | –
COc1cc(CCc2ccc(OC)c(OC)c2)ccc1O | 2.06 µM | 3.64 µM | 2.69 µM | 2.27 µM | 1.64 µM | >50 µM | –
CC(C)=CCC[C@]1(C)C=Cc2c(O)c3c(c(CC=C(C)C)c2O1)O[C@]12C(=C[C@@H]4C[C@H]1C(C)(C)O[C@@]2(C/C=C(/C)C(=O)O)C4=O)C3=O [GAMBOGIC ACID] | 4.27 µM | 1.47 µM | 3.11 µM | 2.36 µM | 1.33 µM | – | Activity [7]: 31.8%; Activity [10]: 33%
Cc1cc(C)c(/C=C2\C(=O)Nc3ccccc32)[nH]1 [SEMAXANIB] | – | – | – | – | – | 1.25 to 2.5 µM | –
COc1ccc(CCc2ccccn2)cc1OC | 11.1 µM | > 25 µM | 0.93 µM | 13.8 µM | 10.5 µM | >50 µM | –

The remaining compounds from weak to strong by IC50 [1], led by results:

IC50 [1] | IC50 [2] | IC50 [3] | IC50 [5] | IC50 [6] | SMILES | MED [4] | further results
24.5 µM | 2.13 µM | 0.25 µM | 2.19 µM | 21.1 µM | COc1cc(CCc2ccccc2Cl)cc(OC)c1O | 0.62 to 1.25 µM | Activity [7]: 18.1%; Activity [8]: 36.9%; Activity [9]: 34.5%; Activity [10]: 24.8%; Activity [11]: Active; Activity [12]: 22.4%; Activity [13]: 37.2%; Activity [14]: 85.22%; Activity [15]: Active; viability at 72 h, 50 µM [16]: 84.4%; Activity [17]: 82.47%; Activity [18]: Active; Activity [19]: Dose-dependent effect; Activity [20]: Active; Activity [21]: Dose-dependent effect; Activity [22]: Dose-dependent effect; Activity [23]: Active
21.9 µM | > 25 µM | 2.56 µM | 2.08 µM | > 25 µM | COc1ccc(CCc2ccccc2)cc1OC | >50 µM | –
20.6 µM | 13.4 µM | 1.86 µM | 16.1 µM | 2.52 µM | COc1cc(CCc2ccc(Cl)c(Cl)c2)cc(OC)c1O | 20 to 25 µM | –
4.46 µM | 3.84 µM | 2.98 µM | 6.74 µM | > 25 µM | COc1cc(CCc2ccc(Cl)cc2Cl)cc(OC)c1O | 5 to 10 µM | –
3.81 µM | > 25 µM | 3.74 µM | 2.17 µM | 6.3 µM | COc1cc(CCc2ccncc2)cc(OC)c1O | >50 µM | –
2.97 µM | 2.24 µM | 7.57 µM | 12.4 µM | > 25 µM | COc1cc(CCc2cccc(F)c2)cc(OC)c1O | 15 to 20 µM | –
2.48 µM | 1.74 µM | 14.5 µM | 2.48 µM | > 25 µM | COc1ccccc1CCc1cc(OC)c(O)c(OC)c1 | 1.25 to 2.5 µM | –
2.04 µM | > 25 µM | 6.16 µM | 4.93 µM | > 25 µM | COc1ccc(CCc2ccccc2Cl)cc1OC | 20 to 25 µM | –
1.52 µM | > 25 µM | 0.52 µM | 0.74 µM | 1.25 µM | COc1ccc(CCc2ccc(Cl)cc2)cc1OC | >50 µM | –
1.49 µM | > 25 µM | 15.8 µM | 8.49 µM | > 25 µM | COc1cc(CCc2ccc(Br)cc2)cc(OC)c1O | 2.5 to 5 µM | –
0.74 µM | 22.9 µM | 0.33 µM | 8.78 µM | > 25 µM | COc1cc(CCc2ccc(Cl)cc2)cc(OC)c1O | >50 µM | –
0.66 µM | > 25 µM | 3.06 µM | 4.84 µM | > 25 µM | COc1cc(CCc2ccccn2)cc(OC)c1O | 25 to 50 µM | –
